Test results taken from ChEMBL document CHEMBL1141286, “Benzochromenones from the marine crinoid Comantheria rotula inhibit hypoxia-inducible factor-1 (HIF-1) in cell-based reporter assays and differentially suppress the growth of certain tumor cell lines” (J Nat Prod, 2007).
The source made the active and inactive calls.

What was measured:
[1] = system: SF-539; assay: Growth inhibition of human SF539 cells; assay type: functional
[2] = system: KM12; assay: Growth inhibition of human KM12 cells; assay type: functional
[3] = system: Malme-3M; assay: Growth inhibition of human MALME-3M cells; assay type: functional
[4] = Growth inhibition of human OVACAR3 cells; assay type: functional
[5] = system: IGROV-1; assay: Growth inhibition of human IGROV1 cells; assay type: functional
[6] = system: DU-145; assay: Growth inhibition of human DU145 cells; assay type: functional
[7] = DPPH radical scavenging activity relative to Trolox; assay type: functional; design: concentration or dose not given beside the values
Outline: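 Compounds were made up as DMSO stocks and diluted in isopropanol to a final 10 μM. Each was mixed with DPPH in isopropanol at 10 μM or 30 μM DPPH, and absorbance was read at 515 nm. Scavenging was calculated as [1 − OD515(compound)/OD515(control)] × 100, then expressed as a percentage of Trolox activity. One experiment was run in triplicate.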

[8] = system: SK-MEL-5; assay: Growth inhibition of human SK-MEL5 cells; assay type: functional
[9] = system: NCI-H522; assay: Growth inhibition of human NCI-H522 cells; assay type: functional
[10] = system: HCT-116; assay: Growth inhibition of human HCT116 cells; assay type: functional
[11] = Inhibition of 1,10-phenanthroline-induced HIF1 activation in T47D cells by TK-luciferase assay; assay type: cell-based; settings: Homo sapiens
Outline: (§1)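 HIF-1 reporter (pHRE-TK-Luc) assays in transfected PC-3 or T47D cells; HIF-1 induced by hypoxia or by the hypoxia mimetic 1,10-phenanthroline (10 μM); compounds at half-log concentrations; luciferase activity measured; IC50 from experiments in triplicate.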

[12] = system: A549; assay: Growth inhibition of human A549 cells; assay type: functional
[13] = system: HCT-15; assay: Growth inhibition of human HCT15 cells; assay type: functional
[14] = system: UACC-257; assay: Growth inhibition of human UACC257 cells; assay type: functional
[15] = system: T47D; assay: Growth inhibition of human T47D cells; assay type: functional
[16] = system: HT-29; assay: Growth inhibition of human HT29 cells; assay type: functional
[17] = system: SK-OV-3; assay: Growth inhibition of human SK-OV3 cells; assay type: functional
[18] = system: SW-620; assay: Growth inhibition of human SW620 cells; assay type: functional
[19] = system: 786-0; assay: Growth inhibition of human 786-0 cells; assay type: functional
[20] = system: PC-3; assay: Growth inhibition of human PC3 cells; assay type: functional
[21] = system: SF-295; assay: Growth inhibition of human SF295 cells; assay type: functional
[22] = system: COLO 205; assay: Growth inhibition of human COLO205 cells; assay type: functional
[23] = system: MCF7; assay: Growth inhibition of human MCF7 cells; assay type: functional
[24] = system: CCRF-CEM; assay: Growth inhibition of human CCRF-CEM cells; assay type: functional
[25] = system: A498; assay: Growth inhibition of human A498 cells; assay type: functional
[26] = system: T47D; assay: Inhibition of 1,10-phenanthroline-induced VEGF protein secretion in human T47D cells at 10 uM after 16 hrs by ELISA; assay type: functional, cell-based
Outline: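 T47D cells stimulated with 1,10-phenanthroline, compound at 10 μM; secreted VEGF in conditioned media by ELISA, normalized to cell-lysate protein.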

[27] = system: SR; assay: Growth inhibition of human SR cells; assay type: functional
[28] = system: NCI-H460; assay: Growth inhibition of human NCI-H460 cells; assay type: functional
[29] = system: OVCAR-4; assay: Growth inhibition of human OVACAR4 cells; assay type: functional
[30] = system: M14; assay: Growth inhibition of human M14 cells; assay type: functional
[31] = system: SF-268; assay: Growth inhibition of human SF268 cells; assay type: functional
[32] = Inhibition of 1,10-phenanthroline-induced HIF1 activation in PC3 cells by TK-luciferase assay; assay type: cell-based; settings: Homo sapiens, PC-3; outline: as §1
[33] = system: NCI/ADR-RES; assay: Growth inhibition of human NCI/ADR-RES cells; assay type: functional
[34] = system: SK-MEL-28; assay: Growth inhibition of human SK-MEL28 cells; assay type: functional
[35] = system: ACHN; assay: Growth inhibition of human ACHN cells; assay type: functional
[36] = system: OVCAR-8; assay: Growth inhibition of human OVACAR8 cells; assay type: functional
[37] = system: SK-MEL-2; assay: Growth inhibition of human SK-MEL2 cells; assay type: functional
[38] = system: EKVX; assay: Growth inhibition of human EKVX cells; assay type: functional
[39] = system: UACC-62; assay: Growth inhibition of human UACC62 cells; assay type: functional
[40] = read-out: Log LC50 (the source's name) (converted)

COc1cc(O)cc2cc3oc(C)cc(=O)c3c(OC)c12 [COMANTHERIN]
85.1 µM: GI50 [20] | GI50 [31]
> 10 µM: IC50 [32]
> 100 µM: GI50 [1] | LC50 [1] | TGI ([1]; read-out: Log TGI (converted)) | GI50 [2] | CC50 [2, 40] | TGI ([2]; read-out: Log TGI (converted)) | GI50 [3] | CC50 [3, 40] | TGI ([3]; read-out: Log TGI (converted)) | GI50 [4] | CC50 [4, 40] | TGI ([4]; read-out: Log TGI (converted)) | GI50 [5] | CC50 [5, 40] | TGI ([5]; read-out: Log TGI (converted)) | GI50 [6] | CC50 [6, 40] | TGI ([6]; read-out: Log TGI (converted)) | GI50 [8] | LC50 [8] | TGI ([8]; read-out: Log TGI (converted)) | GI50 [9] | CC50 [9, 40] | TGI ([9]; read-out: Log TGI (converted)) | GI50 [10] | CC50 [10, 40] | TGI ([10]; read-out: Log TGI (converted)) | GI50 [12] | CC50 [12, 40] | TGI ([12]; read-out: Log TGI (converted)) | GI50 [13] | CC50 [13, 40] | TGI ([13]; read-out: Log TGI (converted)) | GI50 [14] | LC50 [14] | TGI ([14]; read-out: Log TGI (converted)) | LC50 [15] | TGI ([15]; read-out: Log TGI (converted)) | GI50 [16] | CC50 [16, 40] | TGI ([16]; read-out: Log TGI (converted)) | GI50 [17] | LC50 [17] | TGI ([17]; read-out: Log TGI (converted)) | GI50 [18] | CC50 [18, 40] | TGI ([18]; read-out: Log TGI (converted)) | GI50 [19] | LC50 [19] | TGI ([19]; read-out: Log TGI (converted)) | LC50 [20] | TGI ([20]; read-out: Log TGI (converted)) | GI50 [21] | LC50 [21] | TGI ([21]; read-out: Log TGI (converted)) | GI50 [22] | CC50 [22, 40] | TGI ([22]; read-out: Log TGI (converted)) | GI50 [23] | LC50 [23] | TGI ([23]; read-out: Log TGI (converted)) | LC50 [24] | TGI ([24]; read-out: Log TGI (converted)) | GI50 [25] | LC50 [25] | TGI ([25]; read-out: Log TGI (converted)) | CC50 [27, 40] | TGI ([27]; read-out: Log TGI (converted)) | GI50 [28] | CC50 [28, 40] | TGI ([28]; read-out: Log TGI (converted)) | GI50 [29] | LC50 [29] | TGI ([29]; read-out: Log TGI (converted)) | GI50 [30] | LC50 (50% lethal concentration) [30] | TGI ([30]; read-out: Log TGI (converted)) | LC50 [31] | TGI ([31]; read-out: Log TGI (converted)) | GI50 [33] | LC50 (concentration killing 50% of cells) [33] | TGI ([33]; read-out: Log TGI (converted)) | GI50 [34] | CC50 [34, 40] | TGI ([34]; read-out: Log TGI (converted)) | GI50 [35] | CC50 [35, 40] | TGI ([35]; read-out: Log TGI (converted)) | GI50 [36] | LC50 [36] | TGI ([36]; read-out: Log TGI (converted)) | GI50 [37] | LC50 [37] | TGI ([37]; read-out: Log TGI (converted)) | GI50 [38] | CC50 [38, 40] | TGI ([38]; read-out: Log TGI (converted)) | GI50 [39] | LC50 (lethal concentration, 50% cell kill) [39] | TGI ([39]; read-out: Log TGI (converted))
40%: Activity [7]
81.3 µM: GI50 [15]
2090 nM: GI50 [24]
inactive: Activity [26]
97.7 µM: GI50 [27]
2700 nM: IC50 [11]
